Holding throughout (assay type): functional, cell-based
Assay [1] is described as follows: Cytotoxicity against human […] cells after 48 hrs by MTT assay. A digest of the protocol:
(§1)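 Adherent cells grown in RPMI1640 or DMEM plus 10% FBS at 37 °C, 5% CO2. They were seeded in 96-well plates and left 12 h to adhere before dosing. MTT viability was used to plot growth curves, and IC50 was calculated by Reed and Muench's method.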
(In general: Tetrazolium assays rely on reduction of a dye to a coloured formazan, in cell work by metabolically active cells.)

Another assay deals with SW480. Put plainly: Cytotoxicity against human SW480 cells after 48 hrs by MTT assay. The settings on record: SW480, 48 h. The essentials: as §1
A further assay concerns A549. Put plainly: Cytotoxicity against human A549 cells after 48 hrs by MTT assay. The settings on record: A549, 48 h. A digest of the protocol:
as §1

Another assay has as its system HL-60. Put plainly: Cytotoxicity against human HL60 cells after 48 hrs by MTT assay. The settings on record: HL-60, 48 h. A digest of the protocol:
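Suspension (leukemia) cells seeded just before drug addition at an initial density of 1 × 10^5 cells/mL. They were grown in RPMI1640 or DMEM with 10% FBS, 5% CO2, 37 °C. Cells were exposed for 48 h to […], 0.32, 1.6, 8 and 40 μM in triplicate, with cisplatin as positive control. Viability was read by MTT and IC50 was derived by Reed and Muench's method.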

Another assay has as its system MCF7. Kind of assay: Cytotoxicity against human MCF7 cells after 48 hrs by MTT assay. The settings on record: MCF7, 48 h. A digest of the protocol: as §1

As a reminder, the IC50 is the concentration at which inhibition is half-maximal. For the molecule `CC[C@H]1C[C@@H]2CN3CCc4c([nH]c5c([C@H]6C[C@H]7[C@]8(C(=O)OC)CO[C@H](N(C)[C@H]8Cc8c6[nH]c6ccccc86)[C@@]76O[C@@H]6C)c(OC)ccc45)[C@](C(=O)OC)(C2)[C@H]13`, the IC50 is 3.41 µM in assay [1]; 2.59 µM with SW480; 3.52 µM in the assay on A549; 790 nM in the assay with HL-60; 3.1 µM in the assay with MCF7.

For `CC[C@H]1C[C@H]2C[C@H]3c4[nH]c5ccc(OC)cc5c4CCN([C@@H]13)[C@@H]2CC(C)=O`, the IC50 was determined as 14.8 µM in assay [1]; 13 µM in the assay with SW480; 28.5 µM with A549; 3880 nM in the assay on HL-60; 13.2 µM in the assay on MCF7.

With `C/C=C1/CN(C)[C@H]2Cc3c([nH]c4ccccc34)[C@H](c3cc4[nH]c5c(c4cc3OC)CCN3C[C@H]4C[C@H](CC)[C@H]3[C@@]5(C(=O)OC)C4)C[C@H]1[C@]2(CO)C(=O)OC`, the IC50 stood at 9.86 µM in assay [1]; 16.5 µM in the assay with SW480; 16.5 µM in the assay on A549; 2350 nM with HL-60; 13.3 µM in the assay on MCF7.

With `C/C=C1/CN(C)[C@H]2Cc3c([nH]c4ccccc34)[C@H](c3cc4[nH]c5c(c4cc3OC)CCN3C[C@H]4C[C@H](CC)[C@H]3[C@H]5C4)C[C@H]1[C@]2(CO)C(=O)OC`, the IC50 stood at 14.8 µM in assay [1]; 13 µM in the assay with SW480; 28.5 µM in the assay on A549; 3880 nM in the assay on HL-60; 13.2 µM with MCF7.

Consider `C/C=C1/CN(C)[C@H]2Cc3c([nH]c4ccccc34)[C@H](c3cc4c5c([nH]c4cc3OC)[C@]3(C(=O)OC)C[C@@H]4C[C@H](CC)[C@@H]3N(CC5)C4)C[C@H]1[C@]2(CO)C(=O)OC`, for which the IC50 stood at 12.3 µM in assay [1]; 13.4 µM in the assay on SW480; 14.8 µM with A549; 2680 nM with HL-60; 12.6 µM with MCF7.

With `C/C=C1/CN(C)[C@H]2Cc3c([nH]c4ccccc34)[C@@H](c3c(O)ccc4c5c([nH]c34)[C@]3(C(=O)OC)C[C@H]4C[C@H](CC)[C@@H]3N(CC5)C4)C[C@@H]1[C@]2(CO)C(=O)OC`, the half-inhibitory concentration (IC50) in assay [1] came out at 3.75 µM; with SW480 it was 2.72 µM; with A549, 9.4 µM; with HL-60, 2900 nM; in the assay on MCF7 it was 3.02 µM.

As to `CC[C@@]12CC[C@@H]3N(C)c4ccc([C@@H]5[C@H]6O[C@H]6[C@@]6(CC)CC(C(=O)OC)=C7Nc8c(cc(O)c(OC)c8OC)[C@@]78CCN5[C@@H]68)cc4[C@@]34CCN(C[C@H]3O[C@H]31)[C@@H]24` [CONOFOLINE], the IC50 in assay [1] worked out at 10.3 µM; in the assay on SW480, 13.7 µM; in the assay with A549, 10.3 µM; in the assay with HL-60, 800 nM; in the assay on MCF7, 14 µM.

As for `CC[C@@]12CC(C(=O)OC)=C3Nc4cc5c(cc4[C@@]34CCN(C[C@H]3O[C@H]31)[C@@H]24)[C@@H]1[C@H](O5)[C@@H](O)[C@@]2(CC)CC(C(=O)OC)=C3Nc4c(cc(O)c(OC)c4OC)[C@@]34CCN1[C@@H]24` [CONOPHYLLINE], the IC50 in assay [1] was determined as 0.35 µM; in the assay with SW480, 1.49 µM; in the assay on A549 it was 0.21 µM; in the assay with HL-60, 170 nM; in the assay on MCF7, 1.02 µM.

(Values after ChEMBL document CHEMBL2406995, “Cytotoxic indole alkaloids from Tabernaemontana divaricata” (J Nat Prod, 2013).)
